Measurements published in ChEMBL document CHEMBL1926513, “Synthesis of novel cinnamanilides as potential immunosuppressive agents” (Eur J Med Chem, 2012).
The source made the active and inactive calls. The calls are words filed in the database; no cut-off is given here.

Legend:
[1] = Immunosuppressive activity in BALB/c mouse splenocytes assessed as inhibition of CD3/CD28-induced cell proliferation at 5 ug/mL after 48 hrs by MTT assay; assay type: functional; conditions: Splenocyte
Summary of the method: (§1)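 Splenocytes from 6 to 8 week-old BALB/c mice (erythrocytes lysed with ammonium chloride, washed in PBS/2% FBS) plated at 5 × 10⁵ cells/well in RPMI 1640 with 10% FBS and antibiotics; CD3/CD28 co-stimulation with compound ([…] as printed for single-concentration screen, or a concentration series for IC50) for 48 h; survival by MTT.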

[2] = Immunosuppressive activity in BALB/c mouse splenocytes assessed as inhibition of CD3/CD28-induced cell proliferation after 48 hrs by MTT assay; assay type: functional, cell-based; conditions: Splenocyte; summary of the method: as §1
Splenocyte = experiment: Cytotoxicity against CD3/CD28-induced BALB/c mouse splenocytes at 1 to 10 ug/mL after 48 hrs by MTT assay; assay type: functional, cell-based
Summary of the method: (§2)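 Spleen cells from 6 to 8 week-old BALB/c mice, single-cell suspension, erythrocytes depleted with ammonium chloride, washed in PBS/2% FBS; 5 × 10⁵ cells/well in RPMI 1640 with 10% FBS, penicillin, streptomycin; unstimulated or CD3/CD28-co-stimulated cells exposed to varied compound concentrations for 48 h; viability by MTT. Compounds from DMSO stocks diluted in RPMI-1640/10% FBS.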

[3] = Cytotoxicity against BALB/c mouse splenocytes at 1 to 10 ug/mL after 48 hrs by MTT assay; assay type: cell-based; conditions: splenocyte; summary of the method: as §2

Compound | inhibition at 5 µg/mL [1] [%] | IC50 [2] [µM] | Activity (Splenocyte) | Activity [3]
CO/C(=C\c1ccc(F)cc1)C(=O)Nc1ccc(OC)cc1 | > 50 | 13.5 |  | 
CO/C(=C\c1ccc(Cl)cc1)C(=O)Nc1ccc(C)cc1 | > 50 | 12.7 |  | 
CO/C(=C\c1ccc(F)cc1)C(=O)Nc1ccc(C)cc1 | < 50 |  |  | 
CO/C(=C\c1ccccc1)C(=O)Nc1ccc(C(C)C)cc1 | > 50 | 3.46 | Active | Non-toxic
CO/C(=C\c1ccc(OC)cc1)C(=O)Nc1ccc(C)cc1 | > 50 | 0.94 | Active | Non-toxic
CO/C(=C\c1ccc(OC)cc1)C(=O)Nc1ccc(Cl)cc1 | > 50 | 14.7 |  | 
CO/C(=C\c1ccc(OC)cc1)C(=O)Nc1ccc(C(C)C)cc1 | < 50 |  |  | 
CO/C(=C\c1ccc(Cl)cc1)C(=O)Nc1ccc(C(C)C)cc1 | < 50 |  |  | 
CO/C(=C\c1ccc(Cl)cc1)C(=O)Nc1ccc(Br)cc1 | > 50 | 11 |  | 
CO/C(=C\c1ccc(OC)cc1)C(=O)Nc1ccc(F)cc1 | < 50 |  |  | 
CO/C(=C\c1ccc(F)cc1)C(=O)Nc1ccccc1 | < 50 |  |  | 
CO/C(=C\c1ccccc1)C(=O)Nc1ccccc1 | > 50 | 15.2 |  | 
CO/C(=C\c1ccccc1)C(=O)Nc1ccc(OC)cc1 | < 50 |  |  | 
CO/C(=C\c1ccccc1)C(=O)Nc1ccc(F)cc1 | > 50 | 4.94 |  | 
CO/C(=C\c1ccc(Br)cc1)C(=O)Nc1ccc(C(C)C)cc1 | < 50 |  |  | 
CO/C(=C\c1ccc(F)cc1)C(=O)Nc1ccc(F)cc1 | < 50 |  |  | 
CO/C(=C\c1ccc(Cl)cc1)C(=O)Nc1ccc(OC)cc1 | < 50 |  |  | 
CO/C(=C\c1ccc(Br)cc1)C(=O)Nc1ccc(Br)cc1 | < 50 |  |  | 

Compound | inhibition at 5 µg/mL [1] [%] | IC50 [2] [µM] | Activity (Splenocyte) | Activity [3]
CO/C(=C\c1ccc(OC)cc1)C(=O)Nc1ccc(OC)cc1 | < 50 |  |  | 
CO/C(=C\c1ccc(F)cc1)C(=O)Nc1ccc(Br)cc1 | < 50 |  |  | 
CO/C(=C\c1ccc(Cl)cc1)C(=O)Nc1ccc(Cl)cc1 | < 50 |  |  | 
CO/C(=C\c1ccc(Cl)cc1)C(=O)Nc1ccccc1 | < 50 |  |  | 
CO/C(=C\c1ccccc1)C(=O)Nc1ccc(Cl)cc1 | > 50 | 17 |  | 
CO/C(=C\c1ccc(Br)cc1)C(=O)Nc1ccccc1 | < 50 |  |  | 
CO/C(=C\c1ccc(F)cc1)C(=O)Nc1ccc(Cl)cc1 | > 50 | 9.48 |  | 
CO/C(=C\c1ccc(F)cc1)C(=O)Nc1ccc(C(C)C)cc1 | > 50 | 4.66 | Active | Non-toxic
CO/C(=C\c1ccc(OC)cc1)C(=O)Nc1ccccc1 | < 50 |  |  | 
CO/C(=C\c1ccc(Br)cc1)C(=O)Nc1ccc(F)cc1 | < 50 |  |  | 
CO/C(=C\c1ccc(Br)cc1)C(=O)Nc1ccc(OC)cc1 | < 50 |  |  | 
CO/C(=C\c1ccc(Br)cc1)C(=O)Nc1ccc(C)cc1 | > 50 | 12.9 |  | 
CO/C(=C\c1ccccc1)C(=O)Nc1ccc(C)cc1 | > 50 | 16.6 |  | 
CO/C(=C\c1ccc(Cl)cc1)C(=O)Nc1ccc(F)cc1 | > 50 | 14 |  | 
CO/C(=C\c1ccc(Br)cc1)C(=O)Nc1ccc(Cl)cc1 | < 50 |  |  | 
CO/C(=C\c1ccc(OC)cc1)C(=O)Nc1ccc(Br)cc1 | > 50 | 1.77 | Active | Non-toxic
CO/C(=C\c1ccccc1)C(=O)Nc1ccc(Br)cc1 | < 50 |  |  | 
